Assay [1] can be described thus: Metal chelating activity assessed as Fe2+-compound complex formation incubated for 15 mins by Ferrozine based assay. Put shortly:
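FeSO₄ (25 µM) in water incubated with or without test compound (100 µM, DMSO) for 15 min at room temperature, 300 µL final. Ferrozine then added (1 mM final), shaken 15 min at room temperature. Absorbance of the ferrozine–Fe(II) magenta complex read at 562 nm; chelation seen as reduced complex formation.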

Assay [2] concerns THP-1. The assay is described as follows: Antiinflammatory activity in human THP-1 monocytes assessed as decrease in TNFalpha level incubated for 24 hrs by ELISA based qRT-PCR analysis. The format is functional, cell-based. The method in brief: (§1)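 THP-1 cells were seeded at 1 x 10⁵ cells/ml for 48 h. For macrophages, cells were differentiated with 0.01 µM PMA for 48 h; monocytes received no PMA. Cells were then given 24 h with or without 10 µg/ml LPS, plus ligands alone or with the CB2R inverse agonist JTE907 (10 µM). Cytokines were measured in 5 µL supernatant (from 1 x 10⁴ cells) by ProQuantum immunoassay, read as pg/ml from kit titration curves; n=3.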
(In an ELISA, binding on a coated surface is turned into a signal by an enzyme label.)

Assay [3] relates to THP-1. The experiment in a line: Antiinflammatory activity in human THP-1 macrophages assessed as decrease in IFNgamma level incubated for 24 hrs by ELISA based qRT-PCR analysis. The format is functional, cell-based. The method in brief:
as §1

In assay [4] the test system is THP-1. The experiment in a line: Antiinflammatory activity in human THP-1 macrophages assessed as decrease in IL-1beta level incubated for 24 hrs by ELISA based qRT-PCR analysis. The format is functional, cell-based. The method in brief:
as §1

The test system of assay [5] is THP-1. The experiment in a line: Antiinflammatory activity in human THP-1 macrophages assessed as increase in IL-10 level incubated for 24 hrs by ELISA based qRT-PCR analysis. The format is functional, cell-based. The method in brief: as §1
The subject of assay [6] is THP-1. The experiment in a line: Antiinflammatory activity in human THP-1 macrophages assessed as decrease in IL-1beta level incubated for 24 hrs in presence of […] by ELISA based qRT-PCR analysis. The format is functional, cell-based. The method in brief: as §1
The test system of assay [7] is THP-1. The assay is described as follows: Antiinflammatory activity in human THP-1 monocytes assessed as decrease in IL-6 level incubated for 24 hrs by ELISA based qRT-PCR analysis. Format: functional, cell-based. Put shortly:
as §1

Assay [8] deals with THP-1. The assay is described as follows: Antiinflammatory activity in human THP-1 macrophages assessed as decrease in IL-6 level incubated for 24 hrs in presence of […] by ELISA based qRT-PCR analysis. Format: functional, cell-based. The method in brief:
as §1

Assay [9] has as its system THP-1. The experiment in a line: Antiinflammatory activity in human THP-1 monocytes assessed as decrease in IFNgamma level incubated for 24 hrs in presence of […] by ELISA based qRT-PCR analysis. Format: functional, cell-based. The method in brief:
as §1

The target of assay [10] is T1, Cannabinoid receptor 2 (Homo sapiens, UniProt P34972). The experiment in a line: Agonist activity at human CB2 receptor overexpressed in CHO-K1 cells assessed as cAMP level incubated for 30 mins by luminescence based assay. Format: functional, cell-based. Put shortly:
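CHO-K1 cells overexpressing human CB2R were plated at 30 000 cells/well and held overnight at 37 °C, 5% CO2. Test samples were added as dose–response solutions with NKH-477 to stimulate adenylate cyclase, then incubated 30 min at 37 °C. cAMP was detected by luminescence after cell lysis. Values were normalized to NKH-477 alone as 100% response. Three independent experiments were run in triplicate.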
(In general: Changes in cAMP serve as a functional read-out for many G protein-coupled receptors.)

The target of assay [11] is T2, Fatty-acid amide hydrolase 1 (Homo sapiens, UniProt O00519).
T2 sequence (O00519 whole entry): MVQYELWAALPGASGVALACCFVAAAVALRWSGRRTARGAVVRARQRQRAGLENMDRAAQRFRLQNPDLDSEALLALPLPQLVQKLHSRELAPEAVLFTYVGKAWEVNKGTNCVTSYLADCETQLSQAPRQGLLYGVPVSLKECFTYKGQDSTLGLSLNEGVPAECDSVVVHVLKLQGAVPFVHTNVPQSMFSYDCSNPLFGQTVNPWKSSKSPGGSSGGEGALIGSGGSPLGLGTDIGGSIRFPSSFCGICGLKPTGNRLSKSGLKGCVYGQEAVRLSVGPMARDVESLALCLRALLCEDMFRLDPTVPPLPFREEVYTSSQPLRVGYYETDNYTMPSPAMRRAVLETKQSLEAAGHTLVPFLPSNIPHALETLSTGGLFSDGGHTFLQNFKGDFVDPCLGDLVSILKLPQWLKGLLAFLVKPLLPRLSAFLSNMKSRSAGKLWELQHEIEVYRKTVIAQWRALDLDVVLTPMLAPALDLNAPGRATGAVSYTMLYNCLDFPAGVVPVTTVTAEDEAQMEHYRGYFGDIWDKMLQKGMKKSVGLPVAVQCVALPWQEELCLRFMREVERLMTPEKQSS
The experiment in a line: Inhibition of recombinant human FAAH using AMC-AA as substrate preincubated for 10 mins followed by substrate addition measured after 2 hrs by fluorometric assay. The method in brief:
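Human recombinant FAAH preincubated with inhibitor at various concentrations in Tris-HCl 125 mM, Na₂EDTA 1 mM, pH 9.0, 10 min at room temperature with shaking. AMC-AA substrate then added (1 µM final); fluorescence read every 30 s for 2 h at 37 °C (ex 340/em 450 nm). Percent inhibition from no-inhibitor controls and no-enzyme blanks; IC50 from at least three independent runs in triplicate.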

Assay [12] relates to THP-1. The experiment in a line: Antiinflammatory activity in human THP-1 monocytes assessed as decrease in IL-6 level incubated for 24 hrs in presence of […] by ELISA based qRT-PCR analysis. Format: functional, cell-based. The method in brief: as §1
In assay [13] the target is Cannabinoid receptor 2 (Mus musculus) (UniProt P47936). The assay is described as follows: Agonist activity at mouse CB2 receptor transfected in CHO-K1 cells assessed as beta2-arrestin recruitment incubated for 90 mins by luminescence based assay relative to control. Format: functional, cell-based. Put shortly:
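PathHunter eXpress kit using mouse CB2 receptor in CHO-K1 cells. Cells were seeded 48 h before the assay in kit medium. Compounds in cell plating reagent were incubated 90 min at 37 °C, 5% CO2. Working detection solution was then added for 60 min at room temperature to read β-arrestin recruitment.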

Assay [14] deals with T1, Cannabinoid receptor 2. The assay is described as follows: Displacement of [3H]CP55940 from recombinant human CB2 receptor expressed in HEK293 cell membrane incubated for 90 mins by beta scintillation counter method. The format is cell membranes. Put shortly:
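HEK293 membranes stably expressing human CB2 (50 µg protein/well) competed with 0.2 nM [3H]-CP55,940 (final) against test compound at 10⁻¹²–10⁻⁵ M in Tris-HCl 50 mM, EGTA 2.5 mM, MgCl₂ 5 mM, 0.1% fatty-acid-free BSA, pH 7.4; 90 min at 30 °C. Nonspecific binding defined with 10 µM GW405833.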
On the technique in general: Loss of bound radioactivity is the signal in a displacement assay; it reports binding, not function.

Assay [15] addresses T3, Cannabinoid receptor 1 (Homo sapiens, UniProt P21554). The assay is described as follows: […] human CB1 receptor in CHO cells incubated for 15 mins by plate reader analysis relative to control. The format is cell-based. The method in brief:
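CHO-CB1 C3 cells (human CB1) were seeded at 8000 cells/well in medium with dialyzed FBS and preincubated 15 min at 37 °C. Compounds or the CP55940 control were added for 15 min at 37 °C, then forskolin 10 µM for 5 min. cAMP was read by HTRF after 1 h at room temperature (λex 320 nm, λem 620-665 nm).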

The target of assay [16] is T3, Cannabinoid receptor 1. The assay is described as follows: Displacement of [3H]CP55940 from recombinant human CB1 receptor expressed in HEK293 cell membrane incubated for 60 mins by beta scintillation counter method.
The subject of assay [17] is THP-1. The assay is described as follows: Antiinflammatory activity in human THP-1 macrophages assessed as decrease in TNFalpha level incubated for 24 hrs in presence of […] by ELISA based qRT-PCR analysis. Format: functional, cell-based. The method in brief: as §1

Activity calls are given as the source filed them. The calls are words filed in the database; no cut-off is given here.

T3 sequence (P21554 whole entry): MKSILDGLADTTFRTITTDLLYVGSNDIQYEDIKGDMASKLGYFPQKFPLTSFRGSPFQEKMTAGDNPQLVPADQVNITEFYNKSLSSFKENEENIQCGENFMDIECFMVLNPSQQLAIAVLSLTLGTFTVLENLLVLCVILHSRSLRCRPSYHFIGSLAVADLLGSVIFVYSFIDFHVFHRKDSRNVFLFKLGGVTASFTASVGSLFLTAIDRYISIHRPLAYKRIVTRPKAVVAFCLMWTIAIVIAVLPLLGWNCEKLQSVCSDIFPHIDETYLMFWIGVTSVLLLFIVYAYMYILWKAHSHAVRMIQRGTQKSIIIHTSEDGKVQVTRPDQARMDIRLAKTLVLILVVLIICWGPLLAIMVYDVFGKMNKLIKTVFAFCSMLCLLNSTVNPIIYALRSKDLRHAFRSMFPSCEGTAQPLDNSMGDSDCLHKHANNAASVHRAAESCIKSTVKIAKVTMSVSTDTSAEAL
T1 sequence (P34972 whole entry): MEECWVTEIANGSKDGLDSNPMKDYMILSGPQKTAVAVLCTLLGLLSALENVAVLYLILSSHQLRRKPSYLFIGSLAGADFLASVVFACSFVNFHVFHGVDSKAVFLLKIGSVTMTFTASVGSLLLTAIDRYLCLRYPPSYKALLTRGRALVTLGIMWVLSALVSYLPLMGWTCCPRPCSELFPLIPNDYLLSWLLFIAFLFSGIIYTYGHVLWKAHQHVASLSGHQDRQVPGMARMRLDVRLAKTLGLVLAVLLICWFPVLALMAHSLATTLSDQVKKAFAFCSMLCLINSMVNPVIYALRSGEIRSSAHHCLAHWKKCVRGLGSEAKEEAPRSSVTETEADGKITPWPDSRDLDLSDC
Chain of Cannabinoid receptor 2 (Mus musculus) (P47936 whole entry): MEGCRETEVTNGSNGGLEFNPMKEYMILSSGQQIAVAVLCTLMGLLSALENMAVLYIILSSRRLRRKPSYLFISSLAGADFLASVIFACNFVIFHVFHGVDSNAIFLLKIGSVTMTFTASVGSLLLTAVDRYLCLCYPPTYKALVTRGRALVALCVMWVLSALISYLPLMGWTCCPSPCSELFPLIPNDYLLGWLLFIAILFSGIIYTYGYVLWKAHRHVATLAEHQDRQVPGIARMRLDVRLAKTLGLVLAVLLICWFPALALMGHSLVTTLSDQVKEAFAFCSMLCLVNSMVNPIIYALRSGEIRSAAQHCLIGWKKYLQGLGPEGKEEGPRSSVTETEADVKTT

By EC50 is commonly meant the midpoint of the concentration-response curve. A word on the IC50: it is the concentration that gives 50% inhibition. Usually Emax stands for the greatest response seen or fitted, relative to the assay's reference. A word on the Ki: it is a measure of affinity in units of concentration, obtained from inhibition or displacement. `O=C(NC12CC3CC(CC(C3)C1)C2)c1ccccc1OCc1ccccc1`: the outcome in [1], in assay [2], in assay [3], in [4] and in assay [5] was Active. For the same compound, the result in [6], in assay [7], in assay [8], in [9], in [12] and in [17] was inactive. Moreover, the 50% effective concentration (EC50) in [10] was 124 nM. Besides, the IC50 in assay [11] turned out to be 4000 nM. Further, the Emax was 12.6% in assay [13] and 100% in [15]. Further, the Ki in assay [14] is 14.8 nM; in assay [16], 241 nM.

As for `O=C(NC12CC3CC(CC(C3)C1)C2)c1ccccc1OCC1CCCCC1`, the outcome in assay [1], in [2], in [3], in assay [4], in [5] and in [7] was Active. Further, the result in [6], in [8], in assay [9], in assay [12] and in [17] was inactive. Besides, in assay [10], the EC50 was found to be 283 nM. Further, in [11], the IC50 was found to be 3400 nM. Also, the Emax came out at 5.5% in [13] and 75% in assay [15]. Also, the inhibition constant Ki in [14] was determined as 20.1 nM; in assay [16] it was 67.6 nM.

Turning to `CCCCCOc1ccccc1C(=O)NC12CC3CC(CC(C3)C1)C2`, the outcome in assay [1], in assay [2], in assay [3], in [4] and in [5] was Active. The outcome in assay [6], in assay [7], in assay [8], in [9], in [12] and in [17] was inactive. Further, in [10], the EC50 worked out at 86.9 nM. The IC50 in assay [11] worked out at 6200 nM. In addition, the Emax worked out at 34.5% in assay [13] and 100% in [15]. The Ki in assay [14] amounted to 10.8 nM; in [16], 153 nM.

For the origin of these results see ChEMBL document CHEMBL5316280, “Development of N-(1-Adamantyl)benzamides as Novel Anti-Inflammatory Multitarget Agents Acting as Dual Modulators of the Cannabinoid CB2 Receptor and Fatty Acid Amide Hydrolase” (J Med Chem, 2023).
